Converted amounts (≈) assume the structure as drawn.
Assays:
[1] = Solubility in aqueous solution; format: physicochemical; settings: buffer
Staphylococcus aureus [2] = assay: Antimicrobial activity against methicillin-resistant Staphylococcus aureus NRS100 by micro-dilution method; format: functional
Summary of the method: (§1)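 Broth microdilution MIC in cation-adjusted Mueller-Hinton II medium supplemented with 1% Tween-80 (CAMHB-T), needed to disperse the farnesol-type compounds. Compounds tested from 2 to 2048 μg/mL.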

Staphylococcus aureus [3] = assay: Antimicrobial activity against methicillin-resistant Staphylococcus aureus NRS123 by micro-dilution method; format: functional; summary of the method: as §1
Staphylococcus aureus [4] = assay: Antimicrobial activity against methicillin-resistant Staphylococcus aureus NRS70 by micro-dilution method; format: functional; summary of the method: as §1
Staphylococcus aureus [5] = assay: Antimicrobial activity against methicillin-susceptible Staphylococcus aureus ATCC 29213 by micro-dilution method; format: functional; summary of the method: as §1
Staphylococcus aureus [6] = assay: Potentiation of ampicillin-induced antimicrobial activity against methicillin-susceptible Staphylococcus aureus ATCC 29213 at 256 ug/ml (reference value: ampicillin alone MIC = 0.5 ug/ml); format: functional
Staphylococcus aureus [7] = assay: Potentiation of ampicillin-induced antimicrobial activity against methicillin-susceptible Staphylococcus aureus ATCC 29213 at 256 ug/ml relative to ampicillin alone; format: functional
Staphylococcus aureus [8] = assay: Potentiation of ampicillin-induced antimicrobial activity against methicillin-resistant Staphylococcus aureus NRS100 at 256 ug/ml (reference value: ampicillin alone MIC = 16 ug/ml); format: functional
Staphylococcus aureus [9] = assay: Potentiation of ampicillin-induced antimicrobial activity against methicillin-resistant Staphylococcus aureus NRS100 at 256 ug/ml relative to ampicillin alone; format: functional
Staphylococcus aureus [10] = assay: Potentiation of ampicillin-induced antimicrobial activity against methicillin-resistant Staphylococcus aureus NRS70 at 256 ug/ml (reference value: ampicillin alone MIC = 16 ug/ml); format: functional
Staphylococcus aureus [11] = assay: Potentiation of ampicillin-induced antimicrobial activity against methicillin-resistant Staphylococcus aureus NRS70 at 256 ug/ml relative to ampicillin alone; format: functional
Staphylococcus aureus [12] = assay: Potentiation of ampicillin-induced antimicrobial activity against methicillin-resistant Staphylococcus aureus NRS123 at 256 ug/ml (reference value: ampicillin alone MIC = 12 ug/ml); format: functional
Staphylococcus aureus [13] = assay: Potentiation of ampicillin-induced antimicrobial activity against methicillin-resistant Staphylococcus aureus NRS123 at 256 ug/ml relative to ampicillin alone; format: functional
Staphylococcus aureus [14] = assay: Potentiation of oxacillin-induced antimicrobial activity against methicillin-susceptible Staphylococcus aureus ATCC 29213 at 256 ug/ml (reference value: oxacillin alone MIC = 0.4 ug/ml); format: functional
Staphylococcus aureus [15] = assay: Potentiation of oxacillin-induced antimicrobial activity against methicillin-susceptible Staphylococcus aureus ATCC 29213 at 256 ug/ml relative to oxacillin alone; format: functional
Staphylococcus aureus [16] = assay: Potentiation of oxacillin-induced antimicrobial activity against methicillin-resistant Staphylococcus aureus NRS100 at 256 ug/ml (reference value: oxacillin alone MIC = >256 ug/ml); format: functional
Staphylococcus aureus [17] = assay: Potentiation of oxacillin-induced antimicrobial activity against methicillin-resistant Staphylococcus aureus NRS100 at 256 ug/ml relative to oxacillin alone; format: functional
Staphylococcus aureus [18] = assay: Potentiation of oxacillin-induced antimicrobial activity against methicillin-resistant Staphylococcus aureus NRS70 at 256 ug/ml (reference value: oxacillin alone MIC = 32 ug/ml); format: functional
Staphylococcus aureus [19] = assay: Potentiation of oxacillin-induced antimicrobial activity against methicillin-resistant Staphylococcus aureus NRS70 at 256 ug/ml relative to oxacillin alone; format: functional
Staphylococcus aureus [20] = assay: Potentiation of oxacillin-induced antimicrobial activity against methicillin-resistant Staphylococcus aureus NRS123 at 256 ug/ml (reference value: oxacillin alone MIC = 24 ug/ml); format: functional
Staphylococcus aureus [21] = assay: Potentiation of oxacillin-induced antimicrobial activity against methicillin-resistant Staphylococcus aureus NRS123 at 256 ug/ml relative to oxacillin alone; format: functional
Staphylococcus aureus [22] = assay: Potentiation of oxacillin-induced antimicrobial activity against methicillin-resistant Staphylococcus aureus NRS70 at 256 ug/ml by checkerboard assay; format: functional
Summary of the method: (§2)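 Checkerboard combination of oxacillin with the farnesol-type compound. Synergy scored by the fractional inhibitory concentration index (FICI).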

Staphylococcus aureus [23] = assay: Potentiation of oxacillin-induced antimicrobial activity against methicillin-resistant Staphylococcus aureus NRS100 at 256 ug/ml by checkerboard assay; format: functional; summary of the method: as §2

**Q.** Which solubility [1] does the source give for `CC(C)=CCC/C(C)=C/CC/C(C)=C/CNP(O)(O)=S` here?
**A.** Soluble

**Q.** And the MIC (Staphylococcus aureus [2])?
**A.** 512 µg/mL (≈ 1610 µM)

**Q.** What about the MIC (Staphylococcus aureus [3]) of the same compound?
**A.** 512 µg/mL (≈ 1610 µM)

**Q.** And the MIC (Staphylococcus aureus [4])?
**A.** 512 µg/mL (≈ 1610 µM)

**Q.** What about the MIC (Staphylococcus aureus [5]) of the same compound?
**A.** 512 µg/mL (≈ 1610 µM)

**Q.** And the MIC (Staphylococcus aureus [6])?
**A.** 0.5 µg/mL

**Q.** And the “fold change (FC)” value (Staphylococcus aureus [7])?
**A.** 1

**Q.** What about the MIC (Staphylococcus aureus [8]) of the same compound?
**A.** 3 µg/mL

**Q.** And the “fold change (FC)” value (Staphylococcus aureus [9])?
**A.** 5.3

**Q.** What about the MIC (Staphylococcus aureus [10]) of the same compound?
**A.** 6 µg/mL

**Q.** And the “fold change (FC)” value (Staphylococcus aureus [11])?
**A.** 2.7

**Q.** What about the MIC (Staphylococcus aureus [12]) of the same compound?
**A.** 8 µg/mL

**Q.** And the “fold change (FC)” value (Staphylococcus aureus [13])?
**A.** 1.5

**Q.** What about the MIC (Staphylococcus aureus [14]) of the same compound?
**A.** 0.4 µg/mL

**Q.** What about the “fold change (FC)” value (Staphylococcus aureus [15]) of the same compound?
**A.** 1

**Q.** What about the MIC (Staphylococcus aureus [16]) of the same compound?
**A.** 2 µg/mL

**Q.** What about the “fold change (FC)” value (Staphylococcus aureus [17]) of the same compound?
**A.** >128

**Q.** And the MIC (Staphylococcus aureus [18])?
**A.** 1 µg/mL

**Q.** And the “fold change (FC)” value (Staphylococcus aureus [19])?
**A.** 32

**Q.** What about the MIC (Staphylococcus aureus [20]) of the same compound?
**A.** 16 µg/mL

**Q.** What about the “fold change (FC)” value (Staphylococcus aureus [21]) of the same compound?
**A.** 1.5

**Q.** And the “fractional inhibitory concentration index (FICI)” value (Staphylococcus aureus [22])?
**A.** 0.53 - 1.13

**Q.** And the “fractional inhibitory concentration index (FICI)” value (Staphylococcus aureus [23])?
**A.** 0.53 - 1.13
